# Source: ChEMBL document CHEMBL1144688, “Gentisyl alcohol derivatives from the marine-derived fungus Penicillium terrestre” (J Nat Prod, 2008)
# pIC50: −log10 of the molar value.
# Experiments:
# [1] = tested on: HL-60; assay: Cytotoxicity against human HL60 cells by MTT assay; assay type: functional, cell-based
# Summary of the method: (§1)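 Cells at 5 × 10^4 cells/mL were preincubated for 24 h, then exposed to compounds in MeOH at various concentrations for 72 h. MTT (5 mg/mL) was added for 4 h, the formazan was dissolved in DMSO, and absorbance was read at 540 nm.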
# [2] = DPPH radical scavenging activity; assay type: functional
# Summary of the method: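 Samples dissolved in MeOH were mixed with methanolic DPPH, shaken and left for 30 min. Absorbance was read at 520 nm and percent inhibition calculated. IC50 is the concentration that scavenges 50% of the DPPH radicals.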
# [3] = tested on: MOLT-4; assay: Cytotoxicity against human MOLT4 cells by MTT assay; assay type: functional, cell-based; summary of the method: as §1
# [4] = tested on: A549; assay: Cytotoxicity against human A549 cells by SRB method; assay type: functional, cell-based
# Summary of the method: (§2)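 Cells were plated at 2 × 10^5 cells/mL and treated with test compounds in MeOH over a concentration range for 24 h. They were then fixed with 12% TCA, stained with 0.4% SRB and read at 515 nm. IC50 was taken from the linear portion of log dose–response curves.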
# [5] = tested on: Bel-7402; assay: Cytotoxicity against human BEL-7402 cells by SRB method; assay type: functional, cell-based; summary of the method: as §2
# [6] = biological target: Proto-oncogene tyrosine-protein kinase Src (Homo sapiens) (UniProt P12931); assay: Inhibition of Src kinase at 10 uM by ELISA
# Summary of the method: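 ELISA on plates precoated with 20 µg/mL poly(Glu,Tyr)4:1, using purified kinase and 5 µM ATP in 50 mM HEPES pH 7.4 with MgCl2, MnCl2, Na3VO4 and DTT, for 1 h at 37 °C. Phosphotyrosine was detected with PY99 antibody, then HRP anti-mouse IgG and o-phenylenediamine/H2O2, read at 490 nm. Inhibition was calculated against the 1% DMSO control, in duplicate.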
# [7] = biological target: Vascular endothelial growth factor receptor 2 (Homo sapiens) (UniProt P35968); conditions: at 10 µM
# Vascular endothelial growth factor receptor 2 (Homo sapiens), sequence (P35968 whole entry): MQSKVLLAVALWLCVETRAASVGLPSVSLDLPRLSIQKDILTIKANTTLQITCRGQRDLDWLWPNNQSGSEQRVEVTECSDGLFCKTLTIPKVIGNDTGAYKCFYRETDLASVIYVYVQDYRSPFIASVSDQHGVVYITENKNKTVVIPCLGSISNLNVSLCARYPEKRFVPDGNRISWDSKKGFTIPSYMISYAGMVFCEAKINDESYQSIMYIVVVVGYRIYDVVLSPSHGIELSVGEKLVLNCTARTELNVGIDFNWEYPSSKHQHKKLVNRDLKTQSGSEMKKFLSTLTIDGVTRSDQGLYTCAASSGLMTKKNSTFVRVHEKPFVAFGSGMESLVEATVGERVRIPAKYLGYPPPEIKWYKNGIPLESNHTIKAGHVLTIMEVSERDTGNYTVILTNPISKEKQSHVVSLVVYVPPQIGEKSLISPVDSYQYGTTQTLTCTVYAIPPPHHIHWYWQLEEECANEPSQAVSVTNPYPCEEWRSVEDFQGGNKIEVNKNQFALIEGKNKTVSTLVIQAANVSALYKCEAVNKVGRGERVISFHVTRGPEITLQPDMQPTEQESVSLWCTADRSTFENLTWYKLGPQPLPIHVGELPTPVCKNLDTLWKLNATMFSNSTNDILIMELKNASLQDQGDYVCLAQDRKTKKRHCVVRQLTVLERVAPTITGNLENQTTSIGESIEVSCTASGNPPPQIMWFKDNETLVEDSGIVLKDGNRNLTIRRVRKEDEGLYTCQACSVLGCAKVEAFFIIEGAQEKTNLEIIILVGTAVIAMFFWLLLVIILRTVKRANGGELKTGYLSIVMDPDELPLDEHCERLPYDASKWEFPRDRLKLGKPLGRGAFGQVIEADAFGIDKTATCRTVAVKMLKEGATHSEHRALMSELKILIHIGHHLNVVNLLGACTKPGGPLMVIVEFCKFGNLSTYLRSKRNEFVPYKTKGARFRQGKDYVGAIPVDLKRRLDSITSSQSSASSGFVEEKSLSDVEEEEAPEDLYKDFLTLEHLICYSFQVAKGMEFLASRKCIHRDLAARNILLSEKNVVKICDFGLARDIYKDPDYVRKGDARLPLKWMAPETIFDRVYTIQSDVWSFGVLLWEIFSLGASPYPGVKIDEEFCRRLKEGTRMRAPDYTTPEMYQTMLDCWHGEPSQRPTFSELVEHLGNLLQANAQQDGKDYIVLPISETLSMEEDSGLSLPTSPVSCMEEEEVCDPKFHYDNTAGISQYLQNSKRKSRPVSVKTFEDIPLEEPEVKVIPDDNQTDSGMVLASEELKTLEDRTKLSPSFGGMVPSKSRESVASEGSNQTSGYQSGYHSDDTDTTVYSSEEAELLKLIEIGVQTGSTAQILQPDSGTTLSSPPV
# Proto-oncogene tyrosine-protein kinase Src (Homo sapiens), sequence (P12931 2-536 limits assumed): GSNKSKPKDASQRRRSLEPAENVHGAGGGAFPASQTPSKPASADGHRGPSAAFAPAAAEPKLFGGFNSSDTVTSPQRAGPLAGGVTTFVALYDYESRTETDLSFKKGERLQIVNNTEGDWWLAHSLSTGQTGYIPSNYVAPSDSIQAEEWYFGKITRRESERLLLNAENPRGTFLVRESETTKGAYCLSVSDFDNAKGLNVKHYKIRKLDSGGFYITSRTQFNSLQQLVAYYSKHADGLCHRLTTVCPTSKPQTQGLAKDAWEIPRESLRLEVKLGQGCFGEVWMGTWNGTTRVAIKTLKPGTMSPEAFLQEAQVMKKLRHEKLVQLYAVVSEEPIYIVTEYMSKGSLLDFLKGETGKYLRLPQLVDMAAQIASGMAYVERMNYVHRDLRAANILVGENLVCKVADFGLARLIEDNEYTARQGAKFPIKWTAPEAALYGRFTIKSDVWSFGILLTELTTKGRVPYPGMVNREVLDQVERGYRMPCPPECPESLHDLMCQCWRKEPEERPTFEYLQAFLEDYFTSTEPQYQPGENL
SMILES,pIC50 [2],inhibition [6],inhibition [7],pIC50 [1],pIC50 [3],pIC50 [4],pIC50 [5]
COCc1cc(O)cc(Cl)c1O,5.07,,,5.17,4.19,4.25,4.24
COCc1cc(O)ccc1O,5.01,,,4.23,4.06,< 4.00,< 4.00
COCc1cc(O)c(Cc2cc(O)ccc2O)cc1O,5.20,,,5.20,5.24,4.47,4.21
OCc1cc(OCc2cc(O)ccc2O)cc(Cl)c1O,5.36,,,5.28,5.26,4.84,4.41
OCc1c(O)c(Cl)cc(O)c1Cc1cc(O)ccc1O,5.28,,,4.26,4.24,4.86,4.20
COCc1cc(O)c(Cc2cc(O)c(Cc3cc(O)ccc3O)cc2O)cc1O,5.59,,,4.48,5.26,4.63,4.24
OCc1cc(O)c(Cc2cc(O)ccc2O)c(Cl)c1O,5.39,35.9%,31.8%,5.29,5.19,5.24,5.22

# The next lines start with results.
pIC50 [2],inhibition [6],inhibition [7],SMILES,pIC50 [1],pIC50 [3],pIC50 [4],pIC50 [5]
5.34,,,Oc1ccc(O)c(COCc2cc(O)ccc2O)c1,5.26,5.25,4.74,4.24
5.37,,,Oc1ccc(O)c(COCc2cc(O)cc(Cl)c2O)c1,5.21,5.24,4.74,4.21
5.21,,,OCc1cc(OCc2cc(O)ccc2O)ccc1O,4.26,5.19,5.02,4.23
